{"data": "Experimental data of several laboratories", "target": "Homeodomain-interacting protein kinase 2 (HIPK2, Homo sapiens, UniProt Q9H2X6)", "note": "Lines come from different studies, so protocols differ."}
{"Compound": "COc1cc(Nc2nccc(-c3cnn4nc(OC)ccc34)n2)cc(C(F)(F)F)c1", "observed": "binding", "method": "competition with immobilised ligand", "tested at": "1 µM", "remaining binding [%]": 34}
{"Compound": "O=C(NCCCN1CCOCC1)c1ccc(Nc2nccc(-c3cc4ccccc4s3)n2)cc1", "observed": "binding", "method": "competition with immobilised ligand", "tested at": "1 µM", "remaining binding [%]": 34}
{"Compound": "CCCOc1ccc([C@@H]2[C@@H](C(=O)O)[C@H](c3ccc4c(c3)OCO4)CN2CC(=O)Nc2c(CC)cccc2CC)cc1", "observed": "cell-free assay", "method": "competition with immobilised ligand", "tested at": "1 µM", "remaining binding [%]": 80}
{"Compound": "N[C@H]1CCN(c2nccc(-c3cnn4ncccc34)n2)C1", "observed": "binding", "tested at": "1 µM", "remaining binding [%]": 98}
{"Compound": "COc1cnc(Nc2cccc(S(N)(=O)=O)c2)nc1N1CCN(c2ccccc2)CC1", "observed": "binding", "method": "competition with immobilised ligand", "tested at": "1 µM", "remaining binding [%]": 100}
{"Compound": "Cc1c[nH]c2nccc(Oc3c(F)cc(Nc4cc(Cl)nc(N)n4)cc3F)c12", "observed": "cell-free assay", "method": "competition with immobilised ligand", "tested at": "0.1 µM", "remaining binding [%]": 90}
{"Compound": "CN(C)c1nccc(-c2cnn3ncccc23)n1", "observed": "binding", "tested at": "1 µM", "remaining binding [%]": 49}
{"Compound": "O=C(c1ccc(Nc2ncc(Cl)c(-c3ccc(Cl)s3)n2)cc1)N1CCC(N2CCCC2)CC1", "observed": "binding", "method": "competition with immobilised ligand", "tested at": "1 µM", "remaining binding [%]": 0.15}
{"Compound": "COc1cnc(Nc2cccc(S(N)(=O)=O)c2)nc1N1CCN(c2ccccc2)C(=O)C1", "observed": "binding", "method": "competition with immobilised ligand", "tested at": "1 µM", "remaining binding [%]": 100}
{"Compound": "COc1ncc2cc3ccccc3nc2c1C#N", "observed": "cell-free assay", "method": "competition with immobilised ligand", "tested at": "5 µM", "remaining binding [%]": 98}
{"Compound": "O=C(O)[C@H]1[C@H](Cn2nnc3ccccc3c2=O)CC[C@@H]1C(=O)c1ccc(OCCC2CCOCC2)cc1", "observed": "cell-free assay", "method": "competition with immobilised ligand", "tested at": "1 µM", "remaining binding [%]": 100}
{"Compound": "C[C@@H]1CCN(c2nccc(-c3cnn4ncccc34)n2)C1", "observed": "binding", "tested at": "1 µM", "remaining binding [%]": 61}
{"Compound": "C[C@H](NC(=O)c1cnc2n1[C@](C)(Cc1ccc(C#N)cc1)C(=O)N2c1cc(Cl)c(F)c(Cl)c1)C(=O)NC1(c2ccccn2)CC1", "observed": "cell-free assay", "method": "competition with immobilised ligand", "tested at": "1 µM", "remaining binding [%]": 100}
{"Compound": "CC1CCCN1c1nccc(-c2cnn3ncccc23)n1 (stereo not shown)", "observed": "binding", "tested at": "1 µM", "remaining binding [%]": 100}
{"Compound": "CC(=O)Nc1c(C(C)=O)c(=O)n(C)c2nc(-c3ccc(Cl)cc3Cl)c(-c3ccc(Cl)cc3)cc12", "observed": "cell-free assay", "method": "competition with immobilised ligand", "tested at": "1 µM", "remaining binding [%]": 100}
{"Compound": "O=C(c1ccc(Nc2ncc(Cl)c(-c3cc4ccccc4s3)n2)cc1)N1CCC(N2CCCC2)CC1", "observed": "binding", "method": "competition with immobilised ligand", "tested at": "1 µM", "remaining binding [%]": 0.2}
{"Compound": "CN(C)c1ncc(F)c(-c2cnn3ncccc23)n1", "observed": "binding", "tested at": "1 µM", "remaining binding [%]": 57}
{"Compound": "CCC(=O)N[C@@H]1CC[C@H](C(=O)N(C)c2ccc(-c3nc4ccccc4o3)cc2)C1", "observed": "cell-free assay", "method": "competition with immobilised ligand", "tested at": "1 µM", "remaining binding [%]": 100}
{"Compound": "CN(CCCC(F)(F)F)c1nccc(-c2cnn3ncccc23)n1", "observed": "binding", "tested at": "1 µM", "remaining binding [%]": 100}
{"Compound": "O=C(NCC1CCOCC1)c1n[nH]cc1NC(=O)c1c(F)cccc1F", "observed": "binding", "method": "competition with immobilised ligand", "tested at": "1 µM", "remaining binding [%]": 100}
{"Compound": "CC1=C(C#N)[C@@H](c2ccc3[nH]nc(C)c3c2)C(C#N)=C(c2ccc(Cl)cc2)N1", "observed": "cell-free assay", "method": "competition with immobilised ligand", "tested at": "1 µM", "remaining binding [%]": 86.1}
{"Compound": "F[C@@H]1CCN(c2nccc(-c3cnn4ncccc34)n2)C1", "observed": "binding", "tested at": "1 µM", "remaining binding [%]": 100}
